Results from paper PMC9435035 (ACS Omega, 2022).

Assays:
[1] = target: α-glucosidase (Saccharomyces cerevisiae, UniProt P53341); assay: α-glucosidase inhibitory activity; type: biochemical; conditions: read-out: glucosidase inhibition IC50 ± SEM; mean ± SEM
[2] = system: Balb/C mice; assay: acute toxicity study in mice; type: in vivo; conditions: for mortality: maximum oral dose of 2000 mg/kg (b.w.); for toxic effects (diarrhea, convulsions, lethargy, sleeping, salivation, tremor): oral up to 2000 mg/kg, observed daily for 2 weeks
How it was run: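 Two-phase modified Lorke protocol in Balb/C mice (20–25 g), four per group. Phase 1: control given Tween-80 (2%); other groups received oral test compound at 100, 500 or 1000 mg/kg. Phase 2: oral doses of 1250, 1500 and 2000 mg/kg. Animals observed for the first 24 h, then daily for 2 weeks for diarrhea, convulsions, lethargy, sleeping, salivation and tremors, with mortality monitored.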

[3] = system: overnight fasted normal rats; assay: oral glucose tolerance test; type: in vivo, Wistar albino rats; conditions: OGTT, glucose 3 g/kg oral
[4] = system: streptozotocin-induced diabetic Wistar rats; assay: antidiabetic activity: blood glucose in STZ-induced diabetes; type: in vivo, Wistar albino rats
How it was run: (§1)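 Male Wistar albino rats (170–200 g, 8–10 weeks), fasted overnight, given STZ 50 mg/kg i.p. in 0.1 M citrate buffer, then 10% glucose for 3 days. Tail-vein glucose by glucometer at 72 h; >250 mg/dL counted as diabetic. Body weight and blood glucose on days 1, 7, 14, 21 and 28. Means ± SEM, one-way ANOVA with Dunnett's test.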

[5] = body weight of STZ-induced diabetic rats; type: in vivo, Wistar albino rats; conditions: for body weight, day 1: day 1, in g (unit assumed); for body weight, day 7: day 7, in g (unit assumed); for body weight, day 14: day 14, in g (unit assumed); for body weight, day 21: day 21, in g (unit assumed); for body weight, day 28: day 28, in g (unit assumed)
How it was run: as §1

[6] = system: streptozotocin-induced diabetic Wistar rats; assay: lipid profile in streptozotocin-induced diabetes; type: in vivo, Wistar albino rats; conditions: STZ-diabetic rats
How it was run: (§2)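 STZ-diabetic Wistar rats (n = 8 per group) received test compound at 10 or 20 mg/kg p.o., or glibenclamide 500 μg/kg p.o., once daily for 28 days; controls received vehicle. On day 28, rats were anesthetised with pentobarbital sodium (35 mg/kg) and blood was drawn by cardiac puncture. Serum ALP, SGPT, SGOT, LDL, HDL, TG, total cholesterol, creatinine and insulin were measured. Means ± SEM, one-way ANOVA with Dunnett's test.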

[7] = system: streptozotocin-induced diabetic Wistar rats; assay: serum profile; type: in vivo, Wistar albino rats; conditions: STZ-diabetic rats; for (ALP) IU / (SGOT) IU / (SGPT) IU: serum
How it was run: as §2

[8] = 10 mg/kg p.o. once daily, day 28, 10 mg/kg
[9] = 20 mg/kg p.o. once daily, day 28, 20 mg/kg

α-glucosidase, sequence (P53341 whole entry): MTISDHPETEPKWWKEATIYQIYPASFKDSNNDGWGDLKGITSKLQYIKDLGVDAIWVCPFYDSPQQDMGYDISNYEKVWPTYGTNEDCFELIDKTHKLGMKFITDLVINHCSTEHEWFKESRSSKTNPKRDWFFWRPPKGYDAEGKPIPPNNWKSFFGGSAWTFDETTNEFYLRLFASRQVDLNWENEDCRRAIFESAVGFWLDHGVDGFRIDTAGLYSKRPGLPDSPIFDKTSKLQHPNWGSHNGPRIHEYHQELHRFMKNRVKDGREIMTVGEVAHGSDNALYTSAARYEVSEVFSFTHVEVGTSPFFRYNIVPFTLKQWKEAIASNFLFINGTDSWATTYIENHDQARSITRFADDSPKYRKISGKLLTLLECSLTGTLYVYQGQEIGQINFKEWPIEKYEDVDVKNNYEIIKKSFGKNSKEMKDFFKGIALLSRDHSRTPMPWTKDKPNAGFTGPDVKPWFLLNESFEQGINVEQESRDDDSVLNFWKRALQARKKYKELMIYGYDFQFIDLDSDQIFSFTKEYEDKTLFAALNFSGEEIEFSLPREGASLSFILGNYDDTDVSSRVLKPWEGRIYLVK

## 2-(4-(Benzyloxy)-3-methoxyphenyl)-4-(p-tolyl)-2,3-dihydrobenzo[b][1,5]thiazepine [12B]
[1]
  IC50: 3.79 ± 0.22 µM
[2]
  mortality: no mortality
  toxic effects (diarrhea, convulsions, lethargy, sleeping, salivation, tremor): no toxic effects
[3]; dose 10 mg/kg
  blood glucose level, 0 min: 101.67 ± 4.55 mg/dL
  blood glucose level, 30 min: 121.63 ± 4.56 mg/dL
  blood glucose level, 60 min: 122.02 ± 4.66 mg/dL
  blood glucose level, 90 min: 115.31 ± 4.61 mg/dL
  blood glucose level, 120 min: 114.19 ± 4.61 mg/dL
[3]; dose 20 mg/kg
  blood glucose level, 0 min: 105.59 ± 4.61 mg/dL
  blood glucose level, 30 min: 117.38 ± 4.01 mg/dL
  blood glucose level, 60 min: 117.61 ± 4.60 mg/dL
  blood glucose level, 90 min: 110.71 ± 4.91 mg/dL
  blood glucose level, 120 min: 111.21 ± 4.31 mg/dL
[4]; 10 mg/kg p.o. once daily
  blood glucose level, day 1: 371.67 ± 4.66 mg/dL
  blood glucose level, day 7: 301.41 ± 4.56 mg/dL
  blood glucose level, day 14: 209.60 ± 4.22 mg/dL
  blood glucose level, day 21: 152.56 ± 4.71 mg/dL
[4]; [8]
  blood glucose level, day 28: 138.92 ± 4.67 mg/dL
[4]; 20 mg/kg p.o. once daily
  blood glucose level, day 1: 369.56 ± 4.56 mg/dL
  blood glucose level, day 7: 237.11 ± 4.39 mg/dL
  blood glucose level, day 14: 167.49 ± 5.02 mg/dL
  blood glucose level, day 21: 131.69 ± 4.77 mg/dL
[4]; [9]
  blood glucose level, day 28: 114.74 ± 5.09 mg/dL
[5]; 10 mg/kg
  body weight, day 1: 187.5 ± 4.39
  body weight, day 7: 185.1 ± 4.71
  body weight, day 14: 184.5 ± 4.06
  body weight, day 21: 187.0 ± 4.39
  body weight, day 28: 173.9 ± 4.28
[5]; 20 mg/kg
  body weight, day 1: 189.7 ± 4.08
  body weight, day 7: 184.7 ± 4.66
  body weight, day 14: 187.1 ± 4.11
  body weight, day 21: 189.3 ± 4.60
  body weight, day 28: 175.3 ± 5.01
[6]; 10 mg/kg for 28 days
  HDL: 45.91 ± 2.70 mg/dL
  TG: 149.81 ± 4.60 mg/dL
[6]; 10 mg/kg for 28 days, 10 mg/kg
  LDL: 134.89 ± 4.33 mg/dL
  total CH: 152.11 ± 4.11 mg/dL
[6]; 20 mg/kg for 28 days
  HDL: 53.24 ± 2.08 mg/dL
  TG: 117.97 ± 4.01 mg/dL
[6]; 20 mg/kg for 28 days, 20 mg/kg
  LDL: 113.71 ± 4.16 mg/dL
  total CH: 136.03 ± 4.39 mg/dL
[7]; 10 mg/kg for 28 days
  insulin level: 0.651 ± 0.34 ng/mL
  serum creatinine: 0.90 ± 0.30 mg/dL
  (ALP) IU: 215.19 ± 4.10 IU
  (SGOT) IU: 26.01 ± 2.01 IU
  (SGPT) IU: 26.53 ± 2.38 IU
[7]; 20 mg/kg for 28 days
  insulin level: 0.660 ± 0.30 ng/mL
  serum creatinine: 0.80 ± 0.38 mg/dL
  (ALP) IU: 205.93 ± 4.67 IU
  (SGOT) IU: 22.91 ± 2.87 IU
  (SGPT) IU: 23.35 ± 2.54 IU

## 2-(4-Fluorophenyl)-4-(p-tolyl)-2,3-dihydrobenzo[b][1,5]thiazepine [13B]
[1]
  IC50: 3.28 ± 0.19 µM
[2]
  mortality: no mortality
  toxic effects (diarrhea, convulsions, lethargy, sleeping, salivation, tremor): no toxic effects
[3]; dose 10 mg/kg
  blood glucose level, 0 min: 104.80 ± 4.97 mg/dL
  blood glucose level, 30 min: 120.04 ± 5.04 mg/dL
  blood glucose level, 60 min: 118.31 ± 4.65 mg/dL
  blood glucose level, 90 min: 109.81 ± 4.56 mg/dL
  blood glucose level, 120 min: 113.93 ± 4.67 mg/dL
[3]; dose 20 mg/kg
  blood glucose level, 0 min: 103.79 ± 5.12 mg/dL
  blood glucose level, 30 min: 116.81 ± 4.31 mg/dL
  blood glucose level, 60 min: 114.98 ± 4.34 mg/dL
  blood glucose level, 90 min: 110.21 ± 3.91 mg/dL
  blood glucose level, 120 min: 110.04 ± 4.81 mg/dL
[4]; 10 mg/kg p.o. once daily
  blood glucose level, day 1: 370.81 ± 4.79 mg/dL
  blood glucose level, day 7: 289.89 ± 4.33 mg/dL
  blood glucose level, day 14: 200.33 ± 4.57 mg/dL
  blood glucose level, day 21: 149.30 ± 4.56 mg/dL
[4]; [8]
  blood glucose level, day 28: 132.98 ± 4.33 mg/dL
[4]; 20 mg/kg p.o. once daily
  blood glucose level, day 1: 375.31 ± 5.01 mg/dL
  blood glucose level, day 7: 230.71 ± 4.88 mg/dL
  blood glucose level, day 14: 163.68 ± 4.37 mg/dL
  blood glucose level, day 21: 120.72 ± 4.11 mg/dL
[4]; [9]
  blood glucose level, day 28: 108.42 ± 3.98 mg/dL
[5]; 10 mg/kg
  body weight, day 1: 186.6 ± 4.70
  body weight, day 7: 183.4 ± 4.15
  body weight, day 14: 186.3 ± 4.22
  body weight, day 21: 180.1 ± 4.12
  body weight, day 28: 177.3 ± 4.40
[5]; 20 mg/kg
  body weight, day 1: 193.6 ± 4.21
  body weight, day 7: 187.2 ± 4.81
  body weight, day 14: 191.1 ± 4.14
  body weight, day 21: 187.8 ± 3.99
  body weight, day 28: 185.7 ± 4.79
[6]; 10 mg/kg for 28 days
  HDL: 46.29 ± 2.01 mg/dL
  LDL: 127.81 ± 4.39 mg/dL
  TG: 142.93 ± 4.21 mg/dL
  total CH: 148.67 ± 4.11 mg/dL
[6]; 20 mg/kg for 28 days
  HDL: 56.08 ± 2.63 mg/dL
  LDL: 108.91 ± 4.11 mg/dL
  TG: 114.81 ± 4.41 mg/dL
  total CH: 134.21 ± 4.77 mg/dL
[7]; 10 mg/kg for 28 days
  insulin level: 0.696 ± 0.29 ng/mL
  serum creatinine: 0.76 ± 0.39 mg/dL
  (ALP) IU: 208.96 ± 4.22 IU
  (SGOT) IU: 25.41 ± 2.18 IU
  (SGPT) IU: 24.76 ± 2.81 IU
[7]; 20 mg/kg for 28 days
  insulin level: 0.705 ± 0.31 ng/mL
  serum creatinine: 0.70 ± 0.33 mg/dL
  (ALP) IU: 201.80 ± 4.71 IU
  (SGOT) IU: 22.09 ± 2.21 IU
  (SGPT) IU: 22.03 ± 2.78 IU

## N,N-Dimethyl-4-(4-(p-tolyl)-2,3-dihydrobenzo[b][1,5]thiazepin-2-yl)aniline [14B]
[1]
  IC50: 3.34 ± 0.27 µM
[2]
  mortality: no mortality
  toxic effects (diarrhea, convulsions, lethargy, sleeping, salivation, tremor): no toxic effects
[3]; dose 10 mg/kg
  blood glucose level, 0 min: 104.21 ± 4.67 mg/dL
  blood glucose level, 30 min: 124.02 ± 4.01 mg/dL
  blood glucose level, 60 min: 119.33 ± 4.63 mg/dL
  blood glucose level, 90 min: 114.98 ± 4.03 mg/dL
  blood glucose level, 120 min: 116.49 ± 4.71 mg/dL
[3]; dose 20 mg/kg
  blood glucose level, 0 min: 103.87 ± 4.18 mg/dL
  blood glucose level, 30 min: 119.61 ± 4.55 mg/dL
  blood glucose level, 60 min: 116.20 ± 4.78 mg/dL
  blood glucose level, 90 min: 112.69 ± 4.11 mg/dL
  blood glucose level, 120 min: 111.61 ± 4.97 mg/dL
[4]; 10 mg/kg p.o. once daily
  blood glucose level, day 1: 369.82 ± 4.12 mg/dL
  blood glucose level, day 7: 294.04 ± 4.67 mg/dL
  blood glucose level, day 14: 196.39 ± 4.12 mg/dL
  blood glucose level, day 21: 151.11 ± 4.39 mg/dL
[4]; [8]
  blood glucose level, day 28: 134.20 ± 4.21 mg/dL
[4]; 20 mg/kg p.o. once daily
  blood glucose level, day 1: 370.33 ± 3.98 mg/dL
  blood glucose level, day 7: 231.69 ± 5.20 mg/dL
  blood glucose level, day 14: 158.26 ± 4.67 mg/dL
  blood glucose level, day 21: 127.21 ± 4.81 mg/dL
[4]; [9]
  blood glucose level, day 28: 109.71 ± 4.23 mg/dL
[5]; 10 mg/kg
  body weight, day 1: 188.5 ± 4.07
  body weight, day 7: 186.8 ± 4.39
  body weight, day 14: 187.1 ± 4.33
  body weight, day 21: 181.6 ± 4.21
  body weight, day 28: 179.3 ± 4.41
[5]; 20 mg/kg
  body weight, day 1: 189.1 ± 4.19
  body weight, day 7: 188.5 ± 4.21
  body weight, day 14: 189.2 ± 4.66
  body weight, day 21: 183.4 ± 4.18
  body weight, day 28: 182.5 ± 4.58
[6]; 10 mg/kg for 28 days
  HDL: 45.25 ± 2.15 mg/dL
  LDL: 129.08 ± 4.06 mg/dL
  TG: 144.11 ± 4.39 mg/dL
[6]; 10 mg/kg for 28 days, 10 mg/kg
  total CH: 149.08 ± 4.12 mg/dL
[6]; 20 mg/kg for 28 days
  HDL: 55.21 ± 2.66 mg/dL
  LDL: 110.41 ± 3.90 mg/dL
  TG: 115.24 ± 4.13 mg/dL
[6]; 20 mg/kg for 28 days, 20 mg/kg
  total CH: 135.11 ± 4.02 mg/dL
[7]; 10 mg/kg for 28 days
  insulin level: 0.690 ± 0.27 ng/mL
  serum creatinine: 0.75 ± 0.36 mg/dL
  (ALP) IU: 210.98 ± 4.39 IU
  (SGOT) IU: 25.56 ± 2.18 IU
  (SGPT) IU: 25.08 ± 2.78 IU
[7]; 20 mg/kg for 28 days
  insulin level: 0.697 ± 0.34 ng/mL
  serum creatinine: 0.72 ± 0.30 mg/dL
  (ALP) IU: 203.51 ± 4.34 IU
  (SGOT) IU: 22.20 ± 2.21 IU
  (SGPT) IU: 22.82 ± 2.91 IU
